Measured values gathered from unrelated publications.
Target: PAS domain-containing serine/threonine-protein kinase (PASK, Homo sapiens, UniProt Q96RG2)

CNC(=O)c1cc(Oc2ccc(NC(=O)Nc3ccc(Cl)c(C(F)(F)F)c3)cc2)ccn1
inhibition (enzyme activity, inhibitor; 10 µM): -9%

Cc1cnc(NC2CCOCC2)nc1-n1cnc(C(=O)NC(CN)c2cc(F)cc(Cl)c2)c1 (centres unmarked)
remaining activity (enzyme activity, inhibitor, radiometric; 1 µM): 96%

CN1CC(Oc2cnc(C#N)cc2-c2ccn3nc(NC(=O)C4CC4)cc3c2)C1
inhibition (enzyme activity, inhibitor; 1 µM): -16%

Cc1ccc(Nc2nccc(N(C)c3ccc4c(C)n(C)nc4c3)n2)cc1S(N)(=O)=O
inhibition (enzyme activity, inhibitor; 0.3 µM): -1%

CC(C)(C)c1nc2c(s1)c1nc(N)ncc1c1ccc(NS(=O)(=O)c3c(F)cccc3F)c(F)c12
remaining activity (enzyme activity, inhibitor, radiometric; 1 µM): 99%

N#CCCc1ccc2c(c1)-c1[nH]c3ccc([N+](=O)[O-])cc3c1CC(=O)N2
remaining signal (cell-free assay; 0.5 µM): 96.9%

COc1cc2ncnc(Nc3ccc(Oc4ccccc4)c(C)c3C)c2cc1OC
inhibition (enzyme activity, inhibitor; 1 µM): 6%

COc1cc(Cl)c(C(=O)N[C@@H](CN[C@H]2CC[C@@H](N)CC2)Cc2ccc(C#N)cc2)cc1-c1ccc(CN[C@H](C)c2ccc(C)cc2)o1
remaining activity (enzyme activity, inhibitor; 1 µM): 72%

CC/C(=N\NC(=O)NCc1cccc(O)c1)c1ccc(O)c(C)c1O
inhibition (enzyme activity, inhibitor; 0.1 µM): -0.2%

CCN(CC)CCNC(=O)c1c(C)[nH]c(/C=C2\C(=O)Nc3ccc(F)cc32)c1C
inhibition (enzyme activity, inhibitor; 10 µM): 19%

O=C(Nc1cnn(-c2csc(C(=O)NC3COC3)c2)c1)Nc1c(F)cccc1Cl
remaining activity (enzyme activity, inhibitor; 5 µM): 99.7%

O=C1Nc2ccc(Cl)cc2C1=Cc1cc(Cl)c(O)c(Cl)c1
remaining signal (cell-free assay; 0.5 µM): 70%

O=C(Nc1cnn(-c2csc(C(=O)NC3COC3)c2)c1)Nc1ccccc1Cl
remaining activity (enzyme activity, inhibitor; 5 µM): 96.3%

CCCS(=O)(=O)Nc1ccc(F)c(C(=O)c2c[nH]c3ncc(-c4ccc(Cl)cc4)cc23)c1F
inhibition (enzyme activity, inhibitor; 1 µM): < 10%
